In ChEMBL document CHEMBL3227949, “Antimalarials. 4. Trichloronaphthalene amino alcohols” (1979):
Active and inactive are the calls of the source. No cut-off for these calls is given here.

What was measured:
Plasmodium berghei [1] = assay: Antimalarial activity against sc dosed Plasmodium berghei infected in mouse assessed as dose resulting in mean survival time […]; format: functional; conditions: read-out: MED
Plasmodium berghei [2] = assay: Antimalarial activity against Plasmodium berghei infected in mouse assessed as change in mean survival time at 20 mg/kg, sc administered as single dose 72 hrs after parasite infection (reference value: 6.1 days); format: functional; conditions: route subcutaneous
Plasmodium berghei [3] = assay: Antimalarial activity against Plasmodium berghei infected in mouse assessed as change in mean survival time at 10 mg/kg, sc administered as single dose 72 hrs after parasite infection (reference value: 6.1 days); format: functional; conditions: route subcutaneous
Plasmodium berghei [4] = assay: Antimalarial activity against Plasmodium berghei infected in mouse assessed as curing of parasite infection at 640 mg/kg, sc administered as single dose 72 hrs after parasite infection; format: functional, organism-based; design: dose 640 mg/kg
Plasmodium berghei [5] = assay: Antimalarial activity against Plasmodium berghei infected in mouse assessed as curing of parasite infection at 160 mg/kg, sc administered as single dose 72 hrs after parasite infection; format: functional, organism-based; design: dose 160 mg/kg
Method in brief: (§1)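 Mice (five per group) infected with P. berghei were given a single subcutaneous dose 72 h after infection. Increase in mean survival time over infected untreated controls was recorded, and an increase of at least 100% counted as activity. The screen was run by Rane Laboratories.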

Plasmodium berghei [6] = assay: Antimalarial activity against Plasmodium berghei infected in mouse assessed as curing of parasite infection at 320 mg/kg, sc administered as single dose 72 hrs after parasite infection; format: functional, organism-based; design: dose 320 mg/kg; method in brief: as §1
Plasmodium berghei [7] = assay: Antimalarial activity against Plasmodium berghei infected in mouse assessed as change in mean survival time at 40 mg/kg, sc administered as single dose 72 hrs after parasite infection (reference value: 6.1 days); format: functional; conditions: route subcutaneous
Plasmodium berghei [8] = assay: Antimalarial activity against Plasmodium berghei infected in mouse assessed as change in mean survival time at 640 mg/kg, sc administered as single dose 72 hrs after parasite infection (reference value: 6.1 days); format: functional; conditions: route subcutaneous
Plasmodium berghei [9] = assay: Antimalarial activity against Plasmodium berghei infected in mouse assessed as change in mean survival time at 80 mg/kg, sc administered as single dose 72 hrs after parasite infection (reference value: 6.1 days); format: functional; conditions: route subcutaneous

SMILES | minimal effective dose (Plasmodium berghei [1]) [mg/kg] | MST (Plasmodium berghei [2]) [days] | MST (Plasmodium berghei [3]) [days] | Activity (Plasmodium berghei [4]) | Activity (Plasmodium berghei [5]) | Activity (Plasmodium berghei [6]) | MST (Plasmodium berghei [7]) [days] | MST (Plasmodium berghei [8]) [days] | MST (Plasmodium berghei [9]) [days]
Cl.OC(c1cc(-c2ccc(Cl)cc2)nc2c(Cl)cc(Cl)cc12)C1CCCCN1 (stereo not given) | 5 |  |  |  |  |  |  |  | 
CC(=O)O.OC(c1cc(-c2ccc(Cl)cc2)cc2c(Cl)cc(Cl)cc12)C1CCCCN1 (stereo not given) | 20 | 1.1 | 0.5 |  |  |  |  |  | 
CCCCN(CCCC)CCC(O)c1cc(-c2ccc(Cl)cc2)cc2c(Cl)cc(Cl)cc12.Cl (stereo not given) |  | 12.1 | 2.9 | Active | Active | Active |  |  | 
CCCCN(CCCC)CC(O)c1cc(-c2ccc(Cl)cc2)nc2c(Cl)cc(Cl)cc12.Cl (stereo not given) | 10 |  |  |  |  |  |  |  | 
CCCCN(CCCC)CC(O)c1cc(-c2ccc(Cl)cc2)cc2c(Cl)cc(Cl)cc12.Cl (stereo not given) | 10 | 9.5 | 7.9 | Active |  |  | 10.5 |  | 
Cl.OC(CC1CCCCN1)c1cc(-c2ccc(Cl)cc2)cc2c(Cl)cc(Cl)cc12 (stereo not given) |  | 9.8 | 3.6 |  |  |  | 11.8 | 6 | 16.6
